Results collected from several papers.
Lines come from different studies, so protocols differ.
Target: Serine/threonine-protein kinase tousled-like 2 (TLK2, Homo sapiens, UniProt Q86UE8)

CNC(=O)Nc1ccc2c(c1)CC[C@@]21OC(=O)N(CC(=O)N(Cc2ccc(F)cc2)[C@@H](C)C(F)(F)F)C1=O — remaining binding (cell-free assay, competition with immobilised ligand; 1 µM): 100%
CNC(=O)c1cc(Oc2ccc(NC(=O)Nc3ccc(Cl)c(C(F)(F)F)c3)cc2)ccn1 — inhibition (enzyme activity, inhibitor; 0.3 µM): -9%
C[C@H](c1ccc(F)cc1)N(Cc1cccc(C(=O)O)c1)C(=O)c1cnc2ccccc2c1 — remaining binding (cell-free assay, competition with immobilised ligand; 1 µM): 97%
C[S+]([O-])c1ccc(-c2nc(-c3ccncc3)c(-c3ccc(F)cc3)[nH]2)cc1 (stereo not drawn) — remaining signal (cell-free assay; 0.5 µM): 96.5%
CN1CC(Oc2cnc(C#N)cc2-c2ccn3nc(NC(=O)C4CC4)cc3c2)C1 — inhibition (enzyme activity, inhibitor; 1 µM): 1%
Cc1cnc(NC2CCOCC2)nc1-n1cnc(C(=O)NC(CN)c2cc(F)cc(Cl)c2)c1 (stereo not drawn) — remaining activity (enzyme activity, inhibitor, radiometric; 1 µM): 100%
CCN(CC)c1ccc(C2=NNC(=O)CC2C)cc1[N+](=O)[O-] (stereo not drawn) — remaining activity (enzyme activity, inhibitor; 10 µM): 82%
O=C1NC(=O)c2cc(Nc3ccc(F)cc3)c(Nc3ccc(F)cc3)cc21 — remaining signal (cell-free assay; 0.5 µM): 93.5%
CCCCNc1ncc2c(-c3ccc(F)cc3)nn(C[C@H]3CC[C@H](N)CC3)c2n1 — inhibition (target engagement in cells, inhibitor, chemoproteomics; 20 mM): -20.7%
CCCOc1ccc(OC)c(F)c1C(=O)c1ccc(C(=O)N[C@@H]2CNC[C@H]2NC(=O)c2ccc3[nH]ncc3c2)cc1 — remaining activity (enzyme activity, inhibitor; 10 µM): 90%
O=C(Nc1cnn(-c2csc(C(=O)NC3COC3)c2)c1)Nc1c(F)cccc1Cl — remaining activity (enzyme activity, inhibitor; 5 µM): 109%
COc1cc(Cl)c(C(=O)N[C@@H](CN[C@H]2CC[C@@H](N)CC2)Cc2ccc(C#N)cc2)cc1-c1ccc(CN[C@H](C)c2ccc(C)cc2)o1 — remaining activity (enzyme activity, inhibitor; 1 µM): 94%
CC(C)(C)c1nc(-c2cccc(NS(=O)(=O)c3c(F)cccc3F)c2F)c(-c2ccnc(N)n2)s1 — remaining activity (enzyme activity, inhibitor, radiometric; 1 µM): 96%
C[C@@H](c1cccc(C#N)c1)n1cc(Cl)cc(C(N)=O)c1=N — remaining binding (cell-free assay, competition with immobilised ligand; 1 µM): 100%
O=C1Nc2ccc(Cl)cc2C1=Cc1cc(Cl)c(O)c(Cl)c1 — remaining signal (cell-free assay; 0.5 µM): 105%
CN(C)c1ncnc(-c2ccc3nc(Nc4cc(CN5CCN(C(=O)CC(F)(F)F)CC5)ccn4)[nH]c3c2)c1Cl — remaining binding (cell-free assay, competition with immobilised ligand; 1 µM): 100%
Cc1ccc(Nc2nccc(N(C)c3ccc4c(C)n(C)nc4c3)n2)cc1S(N)(=O)=O — remaining signal (cell-free assay, inhibitor; 0.5 µM): 85.6%
COc1ccc2cc(OCC3(C(=O)O)CN(C(=O)c4ccc(F)cc4)C3)ccc2c1 — remaining binding (cell-free assay, competition with immobilised ligand; 1 µM): 100%
COc1cccc2c(NCc3ccccc3)nc(-n3c(N)nc4ccccc43)nc12 — inhibition (target engagement in cells, inhibitor, chemoproteomics; 20 mM): -7.5%
CCCCN(CCCC)C(=O)CN1C[C@@H](c2cc(OC)c3c(c2)OCO3)[C@H](C(=O)O)[C@H]1CC(C)(C)CCC — remaining binding (cell-free assay, competition with immobilised ligand; 1 µM): 100%
CCCS(=O)(=O)Nc1ccc(F)c(C(=O)c2c[nH]c3ncc(-c4ccc(Cl)cc4)cc23)c1F — inhibition (enzyme activity, inhibitor; 1 µM): < 10%
